Published values of several laboratories.
Each line is one published result; the experiments were not run side by side.
Cell line: HepG2
Read-out: cell growth or viability

Compound	test	conditions	inhibition
Cc1cc(=O)oc2ccc(-c3cc(-c4cccc(Cl)c4)nc(N)n3)c(O)c12	MTT	8 µg/mL, 72 h	0%
O=C(CN1C(=O)/C(=C/c2ccc(C(F)(F)F)cc2)SC1=S)Nc1ccccc1	MTT	10 µM	11.2%
Cc1cc(Nc2ccc(C(=O)N/N=C/c3ccnc(Cl)c3)cc2)c2cccc(O)c2n1	MTT	20 µM	42.4%
CCOc1ccc(/C=C2\SC(=S)N(CC(=O)Nc3ccccc3)C2=O)cc1	MTT	10 µM	34.3%
Cc1cc(Nc2ccc(C(=O)N/N=C/C3CCCCC3)cc2)c2cccc(O)c2n1	MTT	20 µM	45.4%
Cc1ccc(-c2cc(-c3ccc4oc(=O)cc(C)c4c3O)nc(N)n2)cc1	MTT	2 µg/mL, 72 h	0%
CCOC(=O)c1c(C)ncn1CC(c1cn(C)c2ccc([N+](=O)[O-])cc12)c1cn(C)c2ccc([N+](=O)[O-])cc12	MTS	20 µM, 24 h	10.2%
Cc1cc(Nc2ccc(C(=O)N/N=C/c3ccc[nH]3)cc2)c2cccc(O)c2n1	MTT	20 µM	43.9%
Cc1cc(=O)oc2ccc(-c3cc(-c4ccc(Br)cc4)nc(N)n3)c(O)c12	MTT	2 µg/mL, 72 h	0%
O=C(CN1C(=O)/C(=C/c2ccc(Cl)cc2)SC1=S)Nc1ccccc1	MTT	10 µM	21.2%
Cc1cccc(/C=N/NC(=O)c2ccc(Nc3cc(C)nc4c(O)cccc34)cc2)n1	MTT	20 µM	45.4%
O=C(CN1C(=O)/C(=C/c2cccs2)SC1=S)Nc1ccccc1	MTT	10 µM	11.8%
COc1ccc(/C=N/NC(=O)c2ccc(Nc3cc(C)nc4c(O)cccc34)cc2)cc1O	MTT	20 µM	34.6%
Cc1cc(=O)oc2ccc(-c3cc(-c4cccs4)nc(N)n3)c(O)c12	MTT	32 µg/mL, 72 h	14%
O=C(CN1C(=O)/C(=C/c2ccc(Cl)cc2Cl)SC1=S)Nc1ccccc1	MTT	10 µM	8.03%
Cc1cc(Nc2ccc(C(=O)N/N=C/c3cccc(Oc4ccccc4)c3)cc2)c2cccc(O)c2n1	MTT	20 µM	51.7%
O=C(CN1C(=O)/C(=C/c2cccc(F)c2)SC1=S)Nc1ccccc1	MTT	10 µM	7.27%
CCCCCCCCCCCCCCCCOP(=O)([O-])OCC[N+](C)(C)C	MTS	20 µM, 24 h	37.9%
